NadD block: blocks S. aureus nicotinate mononucleotide adenylyltransferase; purified NadD enzyme, colorimetric absorbance read-out; inhibition, % at 20 µM; hit rate 0.78% among 360,000; AID 602399; in the data active means inhibition above about 26%
PP1 counter: PP1-alpha (human) inhibition in PP5 counter-screen; purified PP1alpha, OMFP fluorescence; hit rate 0.9% among 320,000; inhibition, % at 6.7 µM; P62136; AID 2235;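 active means inhibition above the mean inhibition of all tested compounds plus 3 SD, computed separately for each screening campaign, cut at about 15% in these data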
Target sequence (P62136 whole entry, looked up): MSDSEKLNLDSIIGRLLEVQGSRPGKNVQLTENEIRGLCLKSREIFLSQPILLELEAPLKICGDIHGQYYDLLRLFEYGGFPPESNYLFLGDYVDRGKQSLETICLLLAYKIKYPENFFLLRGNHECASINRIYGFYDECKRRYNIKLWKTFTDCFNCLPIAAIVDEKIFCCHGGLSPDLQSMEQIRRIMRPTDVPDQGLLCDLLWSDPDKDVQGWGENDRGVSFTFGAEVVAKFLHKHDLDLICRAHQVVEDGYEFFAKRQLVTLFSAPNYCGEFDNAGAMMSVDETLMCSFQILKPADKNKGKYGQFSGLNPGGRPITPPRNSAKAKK
Myeloid diff 2: myeloid differentiation induction. ER-HoxA9 myeloid progenitors, lysozyme-GFP differentiation, flow cytometry. calls only at 10 µM. hit rate 1% among 360,000. AID 624256;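 active means normalized GFP-positive differentiation at or above the plate's own cutoff, the solvent-only control mean plus 3 SD; inconclusive means no clear call, values can overlap the other calls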;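 further: cells exposed to compound for four days before flow analysis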
PP5 primary: blocks human protein phosphatase 5 activity; purified PP5c, OMFP substrate fluorescence; hit rate 0.18% among 320,000; inhibition, % at 6.7 µM; P53041;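 active means inhibition above the campaign's mean inhibition across all tested compounds plus 3 SD, cut at about 9.5% in these data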
core dimer inh: HCV core protein dimerization inhibition; hit rate 0.33% among 300,000; TR-FRET GST/Flag-core106 dimerization, 1536-well; AID 1899; inhibition, % at 5 µM;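 active means inhibition above the mean of all tested compounds plus 3 SD, set per screening campaign, cut at about 45% in these data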
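Test system: GST/Flag-tagged HCV core106 proteins; Medium: KF-containing HEPES buffer, pH 7.45, DTT, CHAPS, BSA; Times: compound-protein-antibody incubation 4 h at 22.5 °C; Detection: TR-FRET 671 and 617 nm emission; Benchmarks: wells lacking GST-core106 and wells with excess unlabelled core106.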
CTSL1 counter: blocks F. hepatica cathepsin L1 in PFM18AAP counter-screen | recombinant F. hepatica cathepsin L1, Z-Leu-Arg-MCA fluorescence | inhibition, % at 5.96 µM | hit rate 0.49% among 300,000 | AID 1906;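 active means inhibition above the mean of all tested compounds plus 3 SD, set per screening campaign, cut at about 17% in these data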
Numbers stand for hits; i = inactive; ? = inconclusive; nt = no result shown; + = active, no number. This is a sample that favours compounds with a hit; in the whole collection about 3.1% have one here.

SMILES | NadD block | PP1 counter | Myeloid diff 2 | PP5 primary | core dimer inh | CTSL1 counter
CCN(CC)c1ccc(/C=C2/SC(=O)N(C(C)C)C2=O)o1 | i | nt | + | nt | nt | nt
CC(C)(C)C1CCC(=NNC(=S)Nc2cccnc2)CC1 (centres undefined) | i | i | nt | i | i | 19.1
O=C(CNC(=O)C1CCCCC1)OCn1nnc2ccccc2c1=O | i | i | i | i | i | 56
O=C(COC(=O)CCN1C(=O)/C(=C\C=C\c2ccccc2)SC1=S)Nc1cc(F)ccc1F | 35 | i | i | i | 60 | i
CCCCC1CCC(C(=O)Nc2ccc(S(=O)(=O)Nc3nccs3)cc2)CC1 (centres undefined) | 33 | i | i | i | i | i
CC(C)c1ccc(NC2CCCN(C(=O)CCc3cnn(C)c3)C2)cc1 (centres undefined) | i | nt | i | nt | nt | nt
N#CC(=C=[N-])C1=C(C#N)C(c2ccccc2F)C([n+]2ccccc2)C(O)(C2CC2)N1 (centres undefined) | i | i | i | i | 51.9 | i
CCCCCC/C=N/Nc1nnc(Cc2ccc(OC)c(OC)c2)c(=O)[nH]1 | i | i | + | i | i | i
OCCN1CCN(C2Cc3cc(Cl)ccc3Sc3ccc(Cl)cc32)CC1 (centres undefined) (tested in a mixture with another compound) | i | 15.3 | i | i | i | i
COc1ccc(/C=N/NC(=O)c2c(-c3ccccc3)noc2C)cc1 | i | i | i | i | i | i
C=CCn1c(NCCc2ccccc2)nc2c1c(=O)n(C)c(=O)n2C | i | i | i | i | i | i
COc1ccc(-c2nc3ccc(Cl)cn3c2Cc2ccsc2)cc1OC | i | nt | ? | nt | nt | nt
Cc1ccc(NC(=O)CN2C(=O)N/C(=C/c3ccco3)C2=O)cc1 | i | i | i | i | 53.2 | i
Cc1[nH]c2ccccc2c1/C=C/C(=O)c1ccncc1 | i | i | + | i | i | i
CCCCCCNC(=O)c1cc(-c2ccco2)nc2ccccc12 | i | i | i | i | 64 | i
O=C/C(=C\Nc1ccc(Cl)cn1)c1nc2ccccc2o1 | i | i | i | i | i | i
O=C(COc1ccc(S(=O)(=O)N2CCCCC2)cc1Cl)N1CCCC1 | i | i | + | i | i | i
CCCN(CCC)C(=O)c1cc(-c2ccc3c(c2)OCO3)nc2ccccc12 | i | i | i | i | 56 | i
CC(/C=N/NC(=O)c1cc(-c2ccc(Cl)cc2)nc2ccccc12)=C\c1ccco1 | i | i | i | i | 88 | i
CCCc1nc(SCC(=O)N2CCC(Cc3ccccc3)CC2)c2c(=O)n(C)c(=O)n(C)c2n1 | i | i | + | i | i | i
CCOc1ccc(NC(=O)C(=O)NCCN2CCN(C(=O)c3ccc(C)cc3)CC2)cc1 | i | i | i | i | i | i
O=C(COC(=O)c1ccccc1Nc1cccc(C(F)(F)F)c1)NCc1ccco1 | i | i | i | i | 64 | i
Cc1ccc(CNC(=O)C2CCN(S(=O)(=O)c3ccc(Br)s3)CC2)cc1 | i | i | i | i | i | i
Cc1nc2ccccc2c(=O)n1/N=C/c1ccc(O)c(O)c1O | 33 | i | i | i | i | i
S=c1[nH]nc(-c2ccccn2)n1/N=C/c1ccc(-c2ccccc2Cl)o1 | i | 15.4 | i | i | i | i
SMILES | NadD block | PP1 counter | Myeloid diff 2 | PP5 primary | core dimer inh | CTSL1 counter
CC(=O)C1=C(C)NC(SCSc2ccccc2)=C(C#N)C1c1cccnc1 (centres undefined) | nt | i | nt | i | i | i
CC1(C(=O)NC2CCCCCCC2)CCC(=O)N1Cc1cccs1 (centres undefined) | i | i | i | i | i | i
N#Cc1c(C(F)(F)F)cc(-c2ccco2)nc1SCc1ccncc1 | i | i | + | i | i | i
Cc1cc(C)cc(Nc2nc(-c3ccc(S(=O)(=O)N4CCCC4)cc3)cs2)c1 | i | i | + | i | i | i
CCOC(=O)c1c(S(=O)(=O)N2CCCC(C(=O)Nc3cccc(C)n3)C2)c(C)n(C)c1C (centres undefined) | i | i | i | i | i | i
Cc1cccc(N=[N+]([O-])c2cccc(C)n2)n1 | i | nt | i | nt | nt | nt
O=C1NC2=C(C(=O)CCC2)C(c2ccc(OC(F)F)cc2)N1 (centres undefined) | i | i | i | i | i | i
CC(Oc1ccc(Cl)cc1)C(=O)Nc1ccc(S(=O)(=O)N2CCOCC2)cc1 (centres undefined) | i | i | i | i | i | i
O=C(COC(=O)c1cc(-c2cccs2)nc2ccccc12)NCc1ccco1 | 52 | i | i | i | 63 | i
CS(=O)(=O)N1CCN(C(=O)Cc2ccc(Br)cc2)CC1 | i | i | i | i | i | i
Cc1ccc(S(=O)(=O)N(C)C)cc1NC(=S)N1CCN(Cc2ccc3c(c2)OCO3)CC1 | i | i | + | i | i | i
O=C(COC(=O)c1ccc([N+](=O)[O-])s1)NCc1ccc(F)cc1 | i | i | i | i | i | 80
CC(=O)Oc1ccc2c(c1)Oc1cc(OC(C)=O)ccc1C21OC(=O)c2ccccc21 | i | i | + | i | i | i
CC1=NN(c2ccccc2)C(=O)/C1=C\c1ccc(Oc2ccc([N+](=O)[O-])cc2[N+](=O)[O-])cc1 | 30 | i | i | i | 61 | i
O=C(N/N=C/C1=C(N2CCOCC2)C(=C\c2ccccc2)/CC1)Nc1ccccc1 | i | i | i | i | i | i
N#Cc1nc(COc2ccc(Cl)cc2)oc1N1CCCCCC1 | i | i | i | i | i | 59.6
CCN1CCN(C(=O)C2CCCN(S(=O)(=O)c3cccc4nsnc34)C2)CC1 (centres undefined) | i | i | i | i | i | i
O=C(C[n+]1cnn(CC(=O)c2ccc(Cl)cc2Cl)c1)c1ccc([N+](=O)[O-])cc1 | i | 17.1 | i | i | i | i
CN(C(=O)c1cccc(NC(=O)C2CCN(C(=O)OC(C)(C)C)CC2)c1)C1CCCCC1 | i | nt | i | nt | nt | nt
O=C(Cc1ccccc1)NCCC1=CCCCC1 | i | i | i | i | i | i
CSCCC(NC(=O)c1ccco1)C(=O)N(C)CC(=O)Nc1c(Cl)cccc1Cl (centres undefined) | i | i | i | i | i | i
COc1cc(CC(=O)OCC(=O)Nc2ccc(N(C)C)cc2)cc(OC)c1OC | i | nt | i | nt | nt | nt
COC(=O)[C@H](CCSC)NC(=O)Nc1cc(OC)cc(OC)c1 | i | i | i | i | i | i
COc1ccc(C(=O)Nc2cccc3c2CCCC3)c(OC)c1 | i | i | i | i | i | i
CC(C)n1nnnc1C1c2ccccc2C(=O)N1Cc1cccs1 (centres undefined) | i | nt | i | nt | nt | nt
CCN(CC)C(=O)C1=C(C)N(Cc2ccccc2)C(=O)C(CC(=O)NCCCN(C)C)C1 (centres undefined) | i | nt | i | nt | nt | nt

Source: PubChem
